Source: PubChem BioAssay (several laboratories)
LEDGF integ inh: blocks HIV-1 LEDGF/p75-dependent DNA integration | TR-FRET IN-LEDGF/p75 DNA integration, Eu/Cy5 | inhibition, % at 3.7 µM | AID 743269 | 370,000 tested, 0.64% active;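 active = inhibition above the screen-wide mean plus 3 SD, cut at about 13% in these data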;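 also: signal is the Cy5 over europium emission ratio at 671 and 618 nm; 0% = plate median of compound wells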
CSN deneddyl inh: CSN deneddylation inhibition; Q92905; Purified CSN, SCF-Nedd8-OG deneddylation, fluorescence polarization; inhibition, % at 12.5 µM; 360,000 tested, 0.38% active; AID 651999;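 active = pattern-corrected inhibition above about 35%, with an unprinted fluorescence ratio check between 0.5 and 1.5, limit read from the data, passing the limit was not always enough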;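 also: 0% = enzyme with substrate and 100% = substrate without enzyme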
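Material: purified human Csn5 enzyme expressed in HEK293T cells / Medium: Tris buffer pH 7.5, NaCl, DTT, Tween-20, trehalose, ovalbumin / Compound dosing: 12.5 µM single point / Schedule: 90 min incubation of compound, enzyme and substrate at room temperature / Signal: fluorescence polarization of the substrate / Control set: no-enzyme wells high, enzyme-with-substrate wells low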
ATG4B inh: ATG4B (human) cysteine protease inhibition. Q9Y4P1. ATG4B cleavage of LC3-PLA2, NBD-HPC fluorescence, 1 h. inhibition, % at 8.33 µM. 340,000 tested, 0.51% active; in the data active = inhibition above about 40%
UHRF1 MBD2 ctr: blocks human UHRF1 binding to methylated DNA. Q96T88. UHRF1 binding to methylated oligo, TR-FRET. inhibition, % at 4.4 µM. 370,000 tested, 0.75% active; in the data active = inhibition above about 21%;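 also: UHRF1 SRA domain binding a hemimethylated CpG hairpin DNA probe; 0% = median of test compound wells and 100% = reference inhibitor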
MBD2 inh: inhibitors of human MBD2 binding to methylated oligonucleotide; Q9UBB5; TR-FRET; inhibition, % at 4.4 µM; 370,000 tested, 0.31% active; in the data active = inhibition above about 13%
Target sequence (Q9UBB5 whole entry, looked up): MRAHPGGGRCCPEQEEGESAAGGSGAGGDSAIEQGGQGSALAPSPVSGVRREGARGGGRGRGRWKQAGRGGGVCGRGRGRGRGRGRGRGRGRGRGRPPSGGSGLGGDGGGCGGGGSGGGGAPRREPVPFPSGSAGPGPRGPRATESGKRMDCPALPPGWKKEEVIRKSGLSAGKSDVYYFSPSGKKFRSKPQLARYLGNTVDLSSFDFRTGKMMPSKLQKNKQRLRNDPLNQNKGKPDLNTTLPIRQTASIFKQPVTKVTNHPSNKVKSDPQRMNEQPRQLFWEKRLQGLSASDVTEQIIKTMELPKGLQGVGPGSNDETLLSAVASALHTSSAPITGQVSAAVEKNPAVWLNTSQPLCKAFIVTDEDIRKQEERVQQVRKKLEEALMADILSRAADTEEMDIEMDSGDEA
rCAG RNA binder: molecules binding r(CAG) RNA repeats | r(CAG) RNA repeat, TO-PRO-1 dye displacement fluorescence | inhibition, % at 3 µM | 370,000 tested, 1.3% active | AID 651821;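 active = inhibition above the plate cutoff, the mean of all test compounds on that plate plus 3 SD, cut at about 35% in these data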;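 also: 0% = DMSO alone and 100% = 100 µM mitoxantrone as full dye displacement; higher means more dye released from RNA so lower well fluorescence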
The depositor's hits bear a star; nt = no result shown. The list is not random: actives were taken first. Their share in the collection is about 3.1%.

SMILES	LEDGF integ inh	CSN deneddyl inh	ATG4B inh	UHRF1 MBD2 ctr	MBD2 inh	rCAG RNA binder
Cc1ccc(S(=O)(=O)NCC2CCN(C(=O)C(=O)c3cc4ccccc4o3)CC2)cc1	3	nt	nt	0	-2	5
CCC(C)NC(=O)CN1C(=O)C2CCCCN2C(=O)c2ccccc21 (stereo unspecified)	0	nt	nt	-1	3	1
COc1ccc(-c2ccc3c(c2)S(=O)(=O)c2cccc(C(=O)NCCOc4ccccc4Cl)c2C3=O)cc1OC	1	65*	8	8	13	16
CCCCCCOc1ccc(N2C(=O)CC(N3CCC(C(=O)OCC)CC3)C2=O)cc1 (stereo unspecified)	-4	5	3	43*	-1	-4
O=c1[nH]c(/C=C/c2ccccc2Cl)c([N+](=O)[O-])c(=O)[nH]1	-2	14	6	-1	-6	7
O=C(C1CCN(S(=O)(=O)c2ccc(Br)s2)CC1)N1CCc2ccccc21	nt	0	41*	nt	nt	nt
CC(=O)c1ccc2c(c1)C1C=CCC1C(c1ccc(S(=O)(=O)N3CCOCC3)cc1)N2 (stereo unspecified)	-1	-4	-5	-3	-4	31
Cc1ccc2nnc(Cl)n2n1	2	1	4	1	2	-2
CC(C)(C)NC(=O)CSc1nc(O)cc(=O)n1-c1ccccc1F	2	56*	-3	1	-2	7
COc1ccccc1NC(=S)NNC(=O)c1ccccc1	-3	-1	-3	-1	5	2
CC1(C)CC(=O)C=C(NC2=CC3OC(c4ccccc4)OCC3OC2=O)C1 (stereo unspecified)	-2	-4	2	22*	0	-7
Cc1ccc(-c2csc(/C(C#N)=C(\O)CN3CCN(C(=O)c4ccco4)CC3)n2)cc1	-2	8	4	1	0	62*
CC[C@H](CCCCCC#N)CCC(=O)N(c1ccccc1)c1ccccc1	2	nt	nt	1	-1	-2
Cc1nc2c(=O)[nH]c(=S)[nH]c2[nH]c1=O	22*	24	3	85*	48*	26
COc1ccc(-n2c(SCC(=O)N(CC(C)C)CC(C)C)nnc2-c2ccncc2)cc1	3	nt	nt	-1	-1	-3
O=C1C(NC(=O)N2c3ccccc3C=Cc3ccccc32)CCCCN1Cc1ccc(Cl)cc1 (stereo unspecified)	-4	nt	nt	27*	1	10
Cc1cc(NC(=O)Cn2ccc([N+](=O)[O-])n2)no1	-2	-3	-3	23*	0	1
C/C(=N\Nc1ccc(Cl)c(C(=O)O)c1)c1cc2ccccc2o1	-2	6	2	31*	-3	22
CCCCN1CC(=O)N2[C@H](C[C@@]3(n4ccc5ccccc54)c4ccccc4N(S(=O)(=O)c4ccccc4)[C@@H]23)C1=O	-3	nt	nt	1	4	12
N#CCCn1cc(/C=N/NC(N)=S)c(-c2ccccc2)n1	4	107*	-2	-1	0	0
CC(=O)C1=C(C)N=c2s/c(=C/c3ccc4c(c3)OCO4)c(=O)n2C1c1ccc(N(C)C)cc1 (stereo unspecified)	8	42*	2	-1	-1	9
COC(=O)[C@]12C[C@H](CC(=O)N3CCSCC3)C(=O)N(Cc3ccco3)C1=C[C@H](COCc1ccccc1)O[C@@H]2C	2	nt	nt	1	1	6
Oc1ccccc1Oc1ncc(Br)c(Cl)n1	1	-3	-2	22*	8	2
COc1ccc(C(=O)Nc2c(N)nc(SCC(=O)NCC3CCCO3)[nH]c2=O)cc1OC (stereo unspecified)	-2	-3	1	-1	4	-2
CC(c1cc(F)ccc1O)c1c[nH]c2ccccc12 (stereo unspecified)	2	nt	nt	0	1	3
Cc1ccnc(NC(=S)N2CC3CN(c4cccc(C(F)(F)F)c4)CC3C2)c1 (stereo unspecified)	11	nt	nt	0	0	nt
Cc1cccc(C)c1N1C(=O)[C@@H]2C(c3ccccc3Cl)=NO[C@@H]2C1=O	1	-3	-1	2	-4	-3
CCOc1ccc(OCCCC(=O)N2CCN(S(=O)(=O)c3ccc(Cl)cc3)CC2)cc1	32*	2	-4	0	8	-3
COc1ccc(CCNC(=O)Cn2ncc3c2-c2cc(C)ccc2OC3)cc1	-1	nt	nt	-2	2	-1
COc1cc(C(O)C(=O)O)ccc1O (stereo unspecified)	2	-4	-5	43*	-2	2
